PAX8 inh HTS: inhibitors of PAX8 transcriptional activity in RMG-I cells | RMG-I TPO-luciferase reporter, SteadyGlo, 24 h | inhibition, % at 12.6 µM | 360,000 tested, 1.2% active | AID 652154;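 active means mean replicate inhibition at least 60% with every replicate also reaching 60%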;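 further: luciferase light reporting Pax8 driven TPO promoter activity; plate controls were median of neutral control wells for no effect and mitoxantrone controls for full effect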
Rtt109 HAT inh: inhibitors of Candida albicans Rtt109/Vps75 histone acetyltransferase; 330,000 tested, 0.16% active; purified Rtt109/Vps75, ThioGlo CoA-SH fluorescence, 4 h; AID 540336; Q5AAJ8; inhibition, % at 34.9 µM;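 active means inhibition of at least 50% in every replicate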
Target sequence (Q5AAJ8 whole entry, looked up): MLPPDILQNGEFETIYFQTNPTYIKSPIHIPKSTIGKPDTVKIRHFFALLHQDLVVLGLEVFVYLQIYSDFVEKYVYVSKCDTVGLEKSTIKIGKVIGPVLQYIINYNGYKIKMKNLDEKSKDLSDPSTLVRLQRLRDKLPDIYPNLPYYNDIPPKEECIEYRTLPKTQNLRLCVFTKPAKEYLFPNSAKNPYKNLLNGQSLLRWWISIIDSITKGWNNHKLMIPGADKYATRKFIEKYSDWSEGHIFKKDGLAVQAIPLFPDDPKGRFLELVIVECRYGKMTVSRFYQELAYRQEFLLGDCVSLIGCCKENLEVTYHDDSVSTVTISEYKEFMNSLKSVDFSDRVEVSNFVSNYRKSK
Env fusion inh: HIV envelope-mediated fusion inhibition; HeLa-JRFL Env/CEM21 cell fusion, luciferase; inhibition, % at 12.3 µM; 360,000 tested, 1.1% active;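 active means mean replicate inhibition score of at least 50 and every replicate individually at or above 50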;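 further: 0% = plate neutral controls and 100% = maraviroc near 300 nM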
PfHsp90 set2: reduces growth (ATP signal) of yeast expressing P. falciparum Hsp90; S. cerevisiae expressing PfHsp90, BacTiter-Glo ATP, 48 h; yeast lacking PDR1 and PDR3 efflux regulators; inhibition, % at 9.4 µM; 310,000 tested, 0.32% active;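 active means every replicate shows inhibition above about 80%, whatever the replicate mean, limit read from the data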;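 further: 0% = DMSO neutral controls and 100% = 20 µM radicicol positive controls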
N-glyco inh: blocks N-linked glycosylation in D54 reporter cells. 360,000 tested, 0.23% active. reporter increase, % at 12.5 µM. D54 ERlucT glycosylation luciferase reporter, 24 h; percent of 100 nM tunicamycin response;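 active means mean luciferase reporter signal, scaled so untreated is 0 and the glycosylation-blocking control 100, at or above a set limit in every replicate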;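 further: luciferase carries N-glycosylation sites so blocking glycosylation raises the light; 0% = median of neutral control wells and 100% = median of 100 nM tunicamycin wells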
Arr AP2 block: inhibitors of human beta-arrestin and AP2 interaction; 340,000 tested, 0.31% active; inhibition, % at 10 µM; FITC-arrestin peptide / GST-AP2 beads, flow cytometry; AP2 beta2 appendage carries R879A mutation;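 active means inhibition above a set limit, near 3 SD of compounds lacking own fluorescence, cut at about 54% in these data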;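 further: plate controls were DMSO wells for no effect and 5 µM unlabelled arrestin peptide for full effect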
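test system = AP2 appendage R879A on GSH beads | buffer or medium = PBS plus Tween 20 (0.05%) and BSA (0.1%) | incubation = 12 min plus 1 h, RT | detection = bead flow cytometry, FITC channel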
* hit, by the source's call; nt = no result shown; [ ] = remark or other dose. Sampled rows, rich in hits. Any-hit rate of the full collection: about 2.3%.

SMILES | PAX8 inh HTS | Rtt109 HAT inh | Env fusion inh | PfHsp90 set2 | N-glyco inh | Arr AP2 block
CCCN(CCC)S(=O)(=O)c1ccc(C(=O)Nc2ccc(OCC(=O)N3CCOCC3)cc2)cc1 | 38 | nt | -14 | nt | 40* | 6
Cc1ccccc1-c1cnc2c(c1)C(=O)N([C@@H](C)CO)C[C@@H](C)[C@@H](CN(C)CC1CC1)O2 | nt | nt | 13[16.7 µM] | nt | nt | nt
C[C@H](NC(=O)C[C@H]1C[C@H]2c3cc(NC(=O)Cc4ccncc4)ccc3O[C@H]2[C@@H](CO)O1)c1ccccc1 | -15 | nt | -6[16.7 µM] | nt | nt | nt
CC(C)[C@H](CO)Nc1nc(NCc2ccc(S(N)(=O)=O)cc2)c2ncn(C(C)C)c2n1 | 69* | -14 | 44 | -1 | -1 | -9
CC(C)NC(=O)N1C[C@H]2[C@@H](c3ccccc31)[C@@H](CO)N2C(=O)c1ccccn1 | -25 | nt | nt | nt | nt | nt
Cc1ccc(S(=O)(=O)N(C)C[C@@H]2OCCCC[C@@H](C)Oc3ccc(NC(=O)c4ccccc4)cc3C(=O)N([C@@H](C)CO)C[C@H]2C)cc1 | -2 | nt | -8[16.7 µM] | nt | nt | nt
CC(Oc1cccc(Cl)c1)C(=O)Nc1ccncc1 (stereo not drawn) | -1 | -2 | -7 | -9 | 0 | 21
Cc1ccc(NC(=O)c2nc[nH]c2C(=O)NCCCCCCNC(=O)c2[nH]cnc2C(=O)Nc2ccc(C)cc2)cc1 | 1 | -4 | 14 | -4 | 2 | -2
C/C(=N\OCc1cccc(C(=O)O)c1)c1ccc(Cl)cc1 | 81* | nt | 62* | nt | -10 | 4
CCCC(=O)Nc1ccc2c(c1)C(=O)N(C)C[C@H](OC)[C@H](C)CN(Cc1nccs1)[C@@H](C)CO2 | 1 | nt | -12[16.7 µM] | nt | nt | nt
COc1ccc(S(=O)(=O)N(C)C[C@@H]2Oc3ccc(NC(=O)CCCCCC(=O)Nc4ccccc4N)cc3CC(=O)N([C@H](C)CO)C[C@H]2C)cc1 | 11 | nt | 11[16.7 µM] | nt | nt | nt
COc1ccccc1NC(=O)N[C@@H]1CC[C@H](CCNS(=O)(=O)c2ccccc2)O[C@H]1CO | 10 | nt | 8[16.7 µM] | nt | nt | nt
CC(C)CC[n+]1ccccc1/C=C/c1ccc(N(C)C)cc1 | 82* | 1 | 61* | 0 | -2 | -26
O=C(c1ccc2ncsc2c1)N1CCN(c2ccccc2Cl)CC1 | -39 | 3 | -1 | 12 | 3 | -24
O=C(CCCN1C(=O)/C(=C\c2ccccc2)SC1=S)Nc1cccc(C(=O)O)c1 | 15 | 29 | 4 | -49 | 2 | 10
COc1ccc(C(=O)O/N=C2\C(=O)N(C)c3ccccc32)cc1 | 14 | -1 | -9 | 105* | 6 | 35
FC(F)(F)c1ccc(-c2nc3ccccc3s2)cc1 | -50 | nt | -168 | nt | -5 | nt
CC[C@H](C)[C@@H](CN[C@H](C)CNC)NCCC(c1ccccc1)c1ccccc1 | 75* | 9 | -1 | -16 | -13 | -9
C#CCNC(=O)C[C@H]1C[C@@]2(C(=O)OC)C(=C[C@H](C(C)(C)C)O[C@@H]2C)N(CCC2=CCCCC2)C1=O | 17 | nt | 54 | nt | nt | nt
CN(C)CCCNC(=O)C[C@@H]1CC[C@H](NS(=O)(=O)c2ccc(F)cc2)[C@H](CO)O1 | -8 | nt | 6[16.7 µM] | nt | nt | nt
CN(Cc1ccccc1)N=Nc1nc[nH]c1C(N)=O | 87* | nt | -1 | nt | -1 | nt
CCCCCCCCCCCCCC(=O)NO | 5 | 20 | 8 | 107* | 2 | 14
Cc1ccc(NC(=O)N2CCCCC2)cc1NC(=O)N1CCCCC1 | -2 | 0 | -1 | 3 | 2 | 32
COc1ccc(-c2ccc3c(c2)C2CC3CCN2S(=O)(=O)c2ccccc2C)cc1 (stereo not drawn) | 15 | -1 | 57* | 19 | -2 | 12
CC(CCc1ccccc1)NC(=O)c1ccc(Br)cc1 (stereo not drawn) | -13 | 1 | 4 | 112* | -3 | -1
SMILES | PAX8 inh HTS | Rtt109 HAT inh | Env fusion inh | PfHsp90 set2 | N-glyco inh | Arr AP2 block
C[C@@H]1CCCCO[C@H](CN(C)Cc2ccc(C(F)(F)F)cc2)[C@@H](C)CN([C@@H](C)CO)C(=O)c2cc(NC(=O)Cc3ccccc3)ccc2O1 | 85* | nt | 42[16.7 µM] | nt | nt | nt
Cc1ccc(-c2ccc([C@H]3[C@H](CO)N4C(=O)CN(C(=O)c5ccncc5)C[C@@H]34)cc2)cc1 | -4 | nt | nt | nt | nt | nt
O=C(Cc1cccs1)N/N=C/C=C/c1ccccc1 | 107* | -19 | -16 | -53 | 1 | 9
CCOc1ccc(N2CC(NS(=O)(=O)c3cccs3)CC2=O)cc1 (stereo not drawn) | 9 | -5 | 56* | -2 | -3 | -10
C[C@@H]1CN([C@H](C)CO)C(=O)c2cc(C3=CCCC3)cnc2O[C@H]1CN(C)Cc1ccccc1C(=O)O | 0 | nt | -5[16.7 µM] | nt | nt | nt
O=C(Nc1ccc(F)c([N+](=O)[O-])c1)c1ccc2c(c1)OCCO2 | -131 | 5 | -16 | 4 | -5 | -1
C[C@@H]1CN([C@@H](C)CO)C(=O)Cc2cc(NC(=O)Cc3cn(C)c4ccccc34)ccc2O[C@H]1CN(C)S(=O)(=O)c1ccc(F)cc1 | -1 | nt | -4[16.7 µM] | nt | nt | nt
CCCNC(=O)N1CC2(CN(C(=O)Cc3cccnc3)C2)c2c([nH]c3cc(OC)ccc23)[C@@H]1CO | -6 | nt | nt | nt | nt | nt
CC(/C=N\NC(=O)Cn1c(C)nc2ccccc21)=C\c1ccccc1 | 10 | 2 | 86* | -4 | 2 | 3
COc1ccc(CCNc2ccc(N3C(=O)CC(C)C3=O)cc2[N+](=O)[O-])cc1 (stereo not drawn) | -1 | 30 | -3 | 6 | 1 | 30
C[C@@H]1CN([C@H](C)CO)C(=O)Cc2cc(NS(=O)(=O)c3ccc(Cl)cc3)ccc2O[C@@H]1CN(C)Cc1ccc(-c2ccccc2)cc1 | 11 | nt | -59[16.7 µM] | nt | nt | nt
Nc1nc(Nc2ccccc2)sc1C(=O)c1ccccc1 | -67 | -1 | -13 | -34 | 29* | 9
CCOC(=O)N1CCN(Cc2c(O)ccc3ccccc23)CC1 | -4 | 133* | 5 | 0 | -1 | -5
O=C(C[C@H]1C=C[C@H](NC(=O)Nc2ccc(C(F)(F)F)cc2)[C@H](CO)O1)NCc1cccc(F)c1 | -12 | nt | -13[16.7 µM] | nt | nt | nt
Cc1ccc(S(=O)(=O)Nc2ccc3c(c2)C(=O)N([C@@H](C)CO)C[C@@H](C)[C@H](CN(C)S(=O)(=O)c2ccc(F)cc2)OCCCC[C@H](C)O3)cc1 | -19 | nt | 35[16.7 µM] | nt | nt | nt
COc1ccc2c(c1)C(C)=CC(C)(C)N2S(=O)(=O)c1ccc(Br)cc1 | 88* | -12 | -80 | 34 | 5 | -8
O=C(COc1ccc(/C=N/NC(=O)C(=O)N2CCCCCC2)cc1)Nc1ccccc1Cl | 78* | -5 | nt | 5 | -2 | 5
Cc1nn(Cc2c(F)c(F)c(F)c(F)c2F)c(C)c1NC(=O)c1cccc(COc2ccc(Cl)cc2)c1 | nt | 5 | 63* | 7 | -4 | -3
Cc1cc(Cl)c(S(=O)(=O)NC(C(=O)O)C(C)C)cc1OCC(=O)NC1CCCCC1 (stereo not drawn) | -7 | -20 | 17 | nt | 1 | -9
COCCCn1c(SCc2ccc(OC)cc2)nc2cc(OC)c(OC)cc2c1=N | nt | 2 | 57* | 10 | -1 | 1
